Source: ChEMBL document CHEMBL1124155, “Synthesis and dopamine agonist and antagonist effects of (R)-(-)- and (S)-(+)-11-hydroxy-N-n-propylnoraporphine” (J Med Chem, 1988)

Key:
Rattus norvegicus [1] = assay: Stereotyped behavior in rat induced by Aporphines after ip administration at 3.0 mg/kg dose; format: functional; conditions: route intraperitoneal
Method in brief: (§1)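 Aporphine given ip to rats (doses 0.3–3.0 mg/kg; saline as 0). Stereotyped behavior rated every 10 min for 1 h. Mean stereotypy score, maximum 18.0, ± SEM, N = 6. Student's t test, p < 0.05.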

Rattus norvegicus [2] = assay: Effect (3 mg/kg) on motor arousal induced by apomorphine (0.3 mg/kg) expressed as percent control; format: functional
Method in brief: (§2)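 Rats received test enantiomer ip immediately before apomorphine (0.3 mg/kg). They were then placed in a microcomputer-controlled electronic activity monitor for 1 h. Read-out was activity counts per hour, mean ± SEM, N = 6. Comparison was against a saline + apomorphine control by Student's t test.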

Rattus norvegicus [3] = assay: Stereotyped behavior in rat induced by Aporphines after ip administration at 0 mg/kg dose; format: functional; conditions: route intraperitoneal; method in brief: as §1
Rattus norvegicus [4] = assay: Effect (3 mg/kg) on motor arousal induced by apomorphine; format: functional; method in brief: as §2
Rattus norvegicus [5] = assay: Stereotyped behavior in rat induced by Aporphines after ip administration at 1.0 mg/kg dose; format: functional; conditions: route intraperitoneal; method in brief: as §1
Rattus norvegicus [6] = assay: Stereotyped behavior in rat induced by Aporphines after ip administration at 0.3 mg/kg dose; format: functional; conditions: route intraperitoneal; method in brief: as §1
Dopamine receptor = assay: Binding affinity against dopamine agonist sites from rat brain corpus striatal preparations using [3H]ADTN
D(1A) dopamine receptor = D(1A) dopamine receptor (Rattus norvegicus, UniProt P18901); assay: Binding affinity against Dopamine receptor D1 from rat brain corpus striatal preparations using [3H]SCH-23390
D(2) dopamine receptor = D(2) dopamine receptor (Rattus norvegicus, UniProt P61169); assay: Binding affinity against Dopamine receptor D2 from rat brain corpus striatal preparations using [3H]spiperone
Rattus norvegicus [7] = assay: Effect (10 mg/kg) on motor arousal induced by apomorphine (0.3 mg/kg) expressed as percent control; format: functional; method in brief: as §2
Rattus norvegicus [8] = assay: Effect (3 mg/kg) on motor arousal induced by apomorphine (0.3 mg/kg); format: functional; method in brief: as §2
Rattus norvegicus [9] = assay: Effect (1 mg/kg) on motor arousal induced by apomorphine (0.3 mg/kg) expressed as percent control; format: functional; method in brief: as §2
Rattus norvegicus [10] = assay: Effect (1 mg/kg) on motor arousal induced by apomorphine (0.3 mg/kg); format: functional; method in brief: as §2
Rattus norvegicus [11] = assay: Effect (0.3 mg/kg) on motor arousal induced by apomorphine; format: functional; method in brief: as §2
Rattus norvegicus [12] = assay: Effect on motor arousal induced by apomorphine (0.3 mg/kg) expressed as percent control; format: functional; method in brief: as §2

Sequence of D(2) dopamine receptor (P61169 whole entry): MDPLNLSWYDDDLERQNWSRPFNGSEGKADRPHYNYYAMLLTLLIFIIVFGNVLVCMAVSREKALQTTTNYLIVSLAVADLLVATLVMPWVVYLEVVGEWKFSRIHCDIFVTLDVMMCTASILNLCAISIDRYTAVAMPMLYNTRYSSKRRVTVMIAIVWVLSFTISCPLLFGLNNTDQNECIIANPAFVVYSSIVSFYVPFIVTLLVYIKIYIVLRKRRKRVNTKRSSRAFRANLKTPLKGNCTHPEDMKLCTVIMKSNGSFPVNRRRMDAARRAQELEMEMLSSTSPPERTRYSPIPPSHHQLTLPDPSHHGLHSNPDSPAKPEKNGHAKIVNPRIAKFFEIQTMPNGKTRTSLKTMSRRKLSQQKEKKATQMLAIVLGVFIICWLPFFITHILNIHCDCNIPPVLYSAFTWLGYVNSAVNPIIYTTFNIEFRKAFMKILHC
Sequence of D(1A) dopamine receptor (P18901 whole entry): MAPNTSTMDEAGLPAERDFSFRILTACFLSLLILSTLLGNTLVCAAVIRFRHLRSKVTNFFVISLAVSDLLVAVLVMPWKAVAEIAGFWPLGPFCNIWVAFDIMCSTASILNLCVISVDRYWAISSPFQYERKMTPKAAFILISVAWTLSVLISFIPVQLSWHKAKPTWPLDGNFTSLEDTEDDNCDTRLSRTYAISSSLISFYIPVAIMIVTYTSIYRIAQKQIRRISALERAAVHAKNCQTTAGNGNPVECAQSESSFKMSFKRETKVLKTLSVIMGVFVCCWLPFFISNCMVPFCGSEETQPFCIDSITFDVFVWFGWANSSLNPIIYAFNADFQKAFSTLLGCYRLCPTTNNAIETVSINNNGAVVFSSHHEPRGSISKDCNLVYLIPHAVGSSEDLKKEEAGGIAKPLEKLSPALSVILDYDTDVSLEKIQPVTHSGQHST

| Compound | Activity (Rattus norvegicus [1]) | Control (Rattus norvegicus [2]) [%] | Activity (Rattus norvegicus [3]) | Activity (Rattus norvegicus [4]) | Activity (Rattus norvegicus [5]) | Activity (Rattus norvegicus [6]) | Ki (Dopamine receptor) [nM] | Ki (D(1A) dopamine receptor) [nM] | Ki (D(2) dopamine receptor) [nM] | Control (Rattus norvegicus [7]) [%] | Activity (Rattus norvegicus [8]) | Control (Rattus norvegicus [9]) [%] | Activity (Rattus norvegicus [10]) | Activity (Rattus norvegicus [11]) | Control (Rattus norvegicus [12]) [%] |
| --- | --- | --- | --- | --- | --- | --- | --- | --- | --- | --- | --- | --- | --- | --- | --- |
| CCCN1CCc2cccc3c2[C@H]1Cc1cccc(O)c1-3 | 13.8 | 151 | 0.8 | 764 | 9.5 | 5.7 | – | – | – | – | – | – | – | – | – |
| CCCN1CCc2cccc3c2[C@@H]1Cc1ccccc1-3 | – | – | – | – | – | – | 278 | 1340 | 115 | – | – | – | – | – | – |
| CCCN1CCc2cccc3c2[C@@H]1Cc1cccc(O)c1-3 | 1.3 | 43 | 0.8 | – | 1.7 | 0.6 | – | – | – | 21 | 218 | 81 | 410 | – | – |
| CCCN1CCc2cccc3c2[C@H]1Cc1ccccc1-3 | – | – | – | – | – | – | 1.1 | 340 | 2.4 | – | – | – | – | – | – |
| CN1CCc2cccc3c2[C@H]1Cc1ccc(O)c(O)c1-3 [APOMORPHINE] | 17.5 | – | 0.8 | – | 12.7 | 9.7 | – | – | – | – | – | – | – | 505 | 100 |
